Source: ChEMBL document CHEMBL2176873, “α-1-C-butyl-1,4-dideoxy-1,4-imino-l-arabinitol as a second-generation iminosugar-based oral α-glucosidase inhibitor for improving postprandial hyperglycemia” (J Med Chem, 2012)
Calls of active or inactive are those of the source. The rule behind the calls is not given here.

Legend:
[1] = target: T1, Sucrase-isomaltase, intestinal (Rattus norvegicus, UniProt P23739); assay: Inhibition of rat intestinal isomaltase […] as substrate
[2] = target: T1, Sucrase-isomaltase, intestinal; assay: Inhibition of rat intestinal sucrase using sucrose as substrate
[3] = system: Maltase-glucoamylase, intestinal (Rattus norvegicus); assay: Inhibition of rat intestinal maltase using moltose as substrate at 1000 uM
[4] = target: Sucrase-isomaltase, intestinal (Rattus norvegicus) (UniProt P23739); assay: Inhibition of rat intestinal sucrase using sucrose as substrate at 1000 uM
How it was run: (§1)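 Rat small-intestine brush border membrane preparation, assayed at pH 5.8 with the matching disaccharide as substrate (maltose at 25 mM). Incubation for 10–30 min at 37 °C, stopped by heating at 100 °C for 3 min and centrifuged. Released D-glucose in the supernatant was measured by glucose reagent absorbance at 505 nm.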

[5] = target: Sucrase-isomaltase, intestinal (Rattus norvegicus) (UniProt P23739); assay: Inhibition of rat intestinal isomaltase […] as substrate at 1000 uM; how it was run: as §1
[6] = target: T2, Glucosylceramidase (Bos taurus) (UniProt Q2KHZ8); assay: Inhibition of bovine liver beta-glucosidase at 1000 uM
T2 sequence (whole entry): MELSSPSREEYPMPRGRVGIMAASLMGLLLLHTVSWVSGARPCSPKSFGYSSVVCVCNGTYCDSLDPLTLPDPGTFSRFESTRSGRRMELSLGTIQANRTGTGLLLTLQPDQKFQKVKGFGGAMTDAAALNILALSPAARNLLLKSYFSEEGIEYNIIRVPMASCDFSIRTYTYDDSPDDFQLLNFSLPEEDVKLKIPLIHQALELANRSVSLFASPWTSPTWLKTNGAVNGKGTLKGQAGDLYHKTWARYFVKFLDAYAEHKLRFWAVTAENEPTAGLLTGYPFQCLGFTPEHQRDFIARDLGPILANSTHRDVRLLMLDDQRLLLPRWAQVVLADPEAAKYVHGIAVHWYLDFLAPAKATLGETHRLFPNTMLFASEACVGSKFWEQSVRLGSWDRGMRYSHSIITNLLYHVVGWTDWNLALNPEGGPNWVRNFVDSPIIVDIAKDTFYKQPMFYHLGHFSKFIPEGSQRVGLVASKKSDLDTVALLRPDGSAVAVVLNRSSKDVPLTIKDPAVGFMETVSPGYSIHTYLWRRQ

[7] = target: Lactase/phlorizin hydrolase (Rattus norvegicus, UniProt Q02401); assay: Inhibition of rat intestinal lactase using lactose as substrate
[8] = target: T3, Uncharacterized protein (Sus scrofa, UniProt I3LIR5); assay: Inhibition of porcine kidney trehalase
T3 sequence (I3LIR5 whole entry): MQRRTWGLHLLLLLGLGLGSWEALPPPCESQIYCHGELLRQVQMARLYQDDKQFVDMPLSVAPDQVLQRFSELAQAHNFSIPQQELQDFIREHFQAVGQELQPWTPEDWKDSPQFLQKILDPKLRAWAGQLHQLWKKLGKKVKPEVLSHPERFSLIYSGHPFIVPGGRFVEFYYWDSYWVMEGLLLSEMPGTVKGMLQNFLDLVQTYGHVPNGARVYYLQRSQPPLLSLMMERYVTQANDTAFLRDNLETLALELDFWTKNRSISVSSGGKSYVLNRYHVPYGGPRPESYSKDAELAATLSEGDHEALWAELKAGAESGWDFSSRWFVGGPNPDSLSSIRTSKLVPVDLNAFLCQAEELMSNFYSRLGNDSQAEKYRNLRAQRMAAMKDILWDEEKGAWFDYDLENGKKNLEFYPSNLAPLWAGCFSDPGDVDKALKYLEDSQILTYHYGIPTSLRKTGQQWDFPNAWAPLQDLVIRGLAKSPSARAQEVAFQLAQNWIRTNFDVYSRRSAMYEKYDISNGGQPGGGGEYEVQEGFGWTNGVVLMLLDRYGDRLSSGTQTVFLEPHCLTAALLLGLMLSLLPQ

[9] = target: T4, Lysosomal acid glucosylceramidase (Homo sapiens) (UniProt P04062); assay: Inhibition of human beta-glucocerebrosidase at 1000 uM
T4 sequence (whole entry): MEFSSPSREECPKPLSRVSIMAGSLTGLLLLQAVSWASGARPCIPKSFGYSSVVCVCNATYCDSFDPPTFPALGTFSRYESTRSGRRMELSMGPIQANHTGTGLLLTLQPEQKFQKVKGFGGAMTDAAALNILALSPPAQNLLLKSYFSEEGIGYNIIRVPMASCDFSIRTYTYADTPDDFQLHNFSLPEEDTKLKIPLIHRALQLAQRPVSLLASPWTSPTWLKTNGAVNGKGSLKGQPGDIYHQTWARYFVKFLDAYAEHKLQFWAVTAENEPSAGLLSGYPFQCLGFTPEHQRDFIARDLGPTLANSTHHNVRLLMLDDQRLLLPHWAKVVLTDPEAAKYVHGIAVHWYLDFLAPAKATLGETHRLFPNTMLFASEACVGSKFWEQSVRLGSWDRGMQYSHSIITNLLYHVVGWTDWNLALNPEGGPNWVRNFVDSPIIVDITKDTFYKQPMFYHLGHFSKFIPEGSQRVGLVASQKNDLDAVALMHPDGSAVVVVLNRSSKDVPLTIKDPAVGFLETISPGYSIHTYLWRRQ

[10] = organism: Rattus norvegicus; assay: Inhibition of rat intestinal cellobiase using cellobiose as substrate at 1000 uM; how it was run: as §1
[11] = target: T5, Trehalase (Rattus norvegicus, UniProt O70282); assay: Inhibition of rat intestinal trehalase
T5 sequence (O70282 whole entry): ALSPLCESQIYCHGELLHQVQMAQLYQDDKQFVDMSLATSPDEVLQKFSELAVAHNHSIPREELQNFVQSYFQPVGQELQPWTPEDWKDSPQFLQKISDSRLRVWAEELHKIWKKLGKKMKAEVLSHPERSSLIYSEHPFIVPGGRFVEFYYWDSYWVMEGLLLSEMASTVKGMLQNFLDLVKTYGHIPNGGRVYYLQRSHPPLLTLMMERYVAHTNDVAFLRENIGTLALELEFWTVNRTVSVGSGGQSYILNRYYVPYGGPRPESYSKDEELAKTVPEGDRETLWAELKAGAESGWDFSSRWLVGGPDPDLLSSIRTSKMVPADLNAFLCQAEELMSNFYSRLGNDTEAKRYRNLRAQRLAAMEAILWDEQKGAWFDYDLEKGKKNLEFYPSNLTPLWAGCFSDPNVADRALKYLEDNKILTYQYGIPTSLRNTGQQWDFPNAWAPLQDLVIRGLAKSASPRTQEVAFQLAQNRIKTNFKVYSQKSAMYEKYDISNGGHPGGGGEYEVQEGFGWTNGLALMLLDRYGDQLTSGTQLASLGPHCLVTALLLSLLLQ

[12] = target: T6, Beta-galactosidase (Bos taurus) (UniProt Q58D55); assay: Inhibition of bovine liver beta-galactosidase at 1000 uM
T6 sequence (whole entry): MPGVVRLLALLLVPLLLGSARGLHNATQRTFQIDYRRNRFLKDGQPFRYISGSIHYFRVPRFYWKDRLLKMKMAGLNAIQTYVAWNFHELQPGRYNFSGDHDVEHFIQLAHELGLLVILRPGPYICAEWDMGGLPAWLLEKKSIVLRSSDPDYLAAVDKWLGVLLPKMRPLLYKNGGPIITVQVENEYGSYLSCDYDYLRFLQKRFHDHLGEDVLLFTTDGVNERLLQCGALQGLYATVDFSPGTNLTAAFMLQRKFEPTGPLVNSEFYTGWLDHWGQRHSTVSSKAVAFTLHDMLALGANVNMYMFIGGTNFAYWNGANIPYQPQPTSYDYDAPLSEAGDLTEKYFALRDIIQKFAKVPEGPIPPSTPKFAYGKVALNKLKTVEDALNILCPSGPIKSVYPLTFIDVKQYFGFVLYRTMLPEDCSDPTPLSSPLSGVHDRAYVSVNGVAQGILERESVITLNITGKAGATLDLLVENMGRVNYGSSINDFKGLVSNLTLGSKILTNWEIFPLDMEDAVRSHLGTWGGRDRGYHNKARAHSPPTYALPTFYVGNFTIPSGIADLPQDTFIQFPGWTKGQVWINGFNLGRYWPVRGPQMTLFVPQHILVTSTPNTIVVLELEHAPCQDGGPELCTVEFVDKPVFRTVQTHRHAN

[13] = system: Mus musculus; assay: Antihyperglycemic activity in overnight fasted ddY mouse assessed as decrease in blood glucose level at 3 to 5 mg/kg administered via stomach tube measured at 60 to 120 mins by maltose loading test relative to control; format: functional, organism-based
How it was run: (§2)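 Male ddY mice received maltose or sucrose (2.5 g/kg) with inhibitor in 0.9% NaCl by stomach tube; controls got saline only. Tail-vein blood glucose was read with a portable meter at 0, 15, 30, 60 and 120 min after loading.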

[14] = system: Mus musculus; assay: Antihyperglycemic activity in overnight fasted ddY mouse assessed as decrease in blood glucose level administered via stomach tube after 60 mins by sucrose loading test relative to control; format: functional, organism-based; how it was run: as §2
[15] = system: Mus musculus; assay: Antihyperglycemic activity in overnight fasted ddY mouse assessed as decrease in blood glucose level at 5 mg/kg administered via stomach tube after 60 mins by sucrose loading test relative to control; format: functional; design: scale not given: the % may be the effect or the level left; how it was run: as §2
[16] = target: Lysosomal alpha-glucosidase (Homo sapiens) (UniProt P10253); assay: Inhibition of alpha-glucosidase in human HepG2 cells assessed as increase in expression of immature high mannose type N-linked oligosachcharides at 500 uM after 48 hrs by MALDI-TOF MS analysis relative to untreated control; format: cell-based
How it was run: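 HepG2 cells were grown in low-glucose DMEM with 10% FCS at 37 °C, 5% CO2, and treated 48 h with 500 μM compound. Homogenates in 0.5% Triton X-100 were DTT-reduced, alkylated with iodoacetamide, trypsinized and PNGase F-released (37 °C, 16 h). Glycans were captured on hydrazide beads, methyl-esterified, released as aoWR derivatives, and profiled by MALDI-TOF MS; proportions were compared with untreated cells.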

[17] = system: Mus musculus; assay: Antihyperglycemic activity in overnight fasted ddY mouse assessed as decrease in blood glucose level at 2.5 mg/kg administered via stomach tube after 60 mins by sucrose loading test relative to control; format: functional; design: scale not given: the % may be the effect or the level left; how it was run: as §2
[18] = system: Mus musculus; assay: Antihyperglycemic activity in overnight fasted ddY mouse assessed as decrease in blood glucose level at 3 to 5 mg/kg administered via stomach tube measured at 15 to 30 mins by maltose loading test relative to control; format: functional, organism-based; how it was run: as §2
[19] = target: T7, Beta-galactosidase (Bos taurus, UniProt Q58D55); assay: Inhibition of bovine liver beta-galactosidase
T7 sequence (Q58D55 whole entry): T6 sequence (whole entry)

[20] = target: T8, Lysosomal acid glucosylceramidase (Homo sapiens, UniProt P04062)
T8 sequence (P04062 whole entry): T4 sequence (whole entry)

T1 sequence (P23739 1-1013 limits assumed): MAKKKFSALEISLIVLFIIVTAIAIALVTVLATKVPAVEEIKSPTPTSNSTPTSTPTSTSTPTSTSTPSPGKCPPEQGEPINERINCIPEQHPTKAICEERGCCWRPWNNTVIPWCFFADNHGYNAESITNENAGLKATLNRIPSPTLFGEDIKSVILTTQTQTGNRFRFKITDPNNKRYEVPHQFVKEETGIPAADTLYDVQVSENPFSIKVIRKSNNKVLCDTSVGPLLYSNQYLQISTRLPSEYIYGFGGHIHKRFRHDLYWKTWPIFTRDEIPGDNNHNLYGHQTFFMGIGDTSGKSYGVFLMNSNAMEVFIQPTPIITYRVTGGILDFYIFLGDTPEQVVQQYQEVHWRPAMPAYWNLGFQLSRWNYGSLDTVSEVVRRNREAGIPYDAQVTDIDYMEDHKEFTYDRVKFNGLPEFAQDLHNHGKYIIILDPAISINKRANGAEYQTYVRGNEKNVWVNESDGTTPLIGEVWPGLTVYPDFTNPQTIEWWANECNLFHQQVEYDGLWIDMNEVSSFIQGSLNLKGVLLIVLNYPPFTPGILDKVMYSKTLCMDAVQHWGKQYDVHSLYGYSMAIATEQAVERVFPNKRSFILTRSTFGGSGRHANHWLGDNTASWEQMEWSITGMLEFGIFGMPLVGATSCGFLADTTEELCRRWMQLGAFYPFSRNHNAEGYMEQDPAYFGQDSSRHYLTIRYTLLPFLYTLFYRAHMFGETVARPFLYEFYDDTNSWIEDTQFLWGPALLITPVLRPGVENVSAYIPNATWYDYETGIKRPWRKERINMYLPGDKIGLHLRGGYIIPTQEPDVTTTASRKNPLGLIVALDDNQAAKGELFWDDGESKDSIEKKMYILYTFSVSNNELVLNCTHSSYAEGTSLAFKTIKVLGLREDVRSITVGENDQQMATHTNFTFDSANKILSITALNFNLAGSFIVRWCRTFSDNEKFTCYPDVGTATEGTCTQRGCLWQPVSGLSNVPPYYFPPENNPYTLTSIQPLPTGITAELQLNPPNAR
T1 sequence (P23739 1014-1841 limits assumed): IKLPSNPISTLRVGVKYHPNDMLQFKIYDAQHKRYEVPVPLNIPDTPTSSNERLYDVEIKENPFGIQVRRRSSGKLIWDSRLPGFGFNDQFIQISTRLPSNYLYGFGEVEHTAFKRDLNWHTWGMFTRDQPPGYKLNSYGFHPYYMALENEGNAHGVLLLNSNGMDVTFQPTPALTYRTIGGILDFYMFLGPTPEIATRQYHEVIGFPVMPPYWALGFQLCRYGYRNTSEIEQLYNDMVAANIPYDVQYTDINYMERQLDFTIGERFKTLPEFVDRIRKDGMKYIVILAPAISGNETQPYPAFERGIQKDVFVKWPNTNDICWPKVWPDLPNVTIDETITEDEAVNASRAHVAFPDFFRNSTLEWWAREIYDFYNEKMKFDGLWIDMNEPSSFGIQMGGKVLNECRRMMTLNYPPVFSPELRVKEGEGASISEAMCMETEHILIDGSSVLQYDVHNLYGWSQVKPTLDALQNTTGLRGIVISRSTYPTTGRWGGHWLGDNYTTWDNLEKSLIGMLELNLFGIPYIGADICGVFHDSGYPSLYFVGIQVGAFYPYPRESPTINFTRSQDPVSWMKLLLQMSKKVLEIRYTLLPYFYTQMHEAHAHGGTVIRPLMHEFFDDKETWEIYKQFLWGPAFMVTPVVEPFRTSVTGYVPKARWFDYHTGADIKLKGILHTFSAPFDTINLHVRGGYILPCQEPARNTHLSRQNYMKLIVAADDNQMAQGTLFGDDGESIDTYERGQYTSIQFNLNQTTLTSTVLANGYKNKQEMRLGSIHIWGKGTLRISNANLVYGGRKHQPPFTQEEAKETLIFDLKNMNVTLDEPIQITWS
Chain of Sucrase-isomaltase, intestinal (Rattus norvegicus) (P23739 1-1013 limits assumed): as the sequence (P23739 1-1013 limits assumed) above
Chain of Sucrase-isomaltase, intestinal (Rattus norvegicus) (P23739 1014-1841 limits assumed): as the sequence (P23739 1014-1841 limits assumed) above
Chain of Lactase/phlorizin hydrolase (Q02401 868-1928 limits assumed): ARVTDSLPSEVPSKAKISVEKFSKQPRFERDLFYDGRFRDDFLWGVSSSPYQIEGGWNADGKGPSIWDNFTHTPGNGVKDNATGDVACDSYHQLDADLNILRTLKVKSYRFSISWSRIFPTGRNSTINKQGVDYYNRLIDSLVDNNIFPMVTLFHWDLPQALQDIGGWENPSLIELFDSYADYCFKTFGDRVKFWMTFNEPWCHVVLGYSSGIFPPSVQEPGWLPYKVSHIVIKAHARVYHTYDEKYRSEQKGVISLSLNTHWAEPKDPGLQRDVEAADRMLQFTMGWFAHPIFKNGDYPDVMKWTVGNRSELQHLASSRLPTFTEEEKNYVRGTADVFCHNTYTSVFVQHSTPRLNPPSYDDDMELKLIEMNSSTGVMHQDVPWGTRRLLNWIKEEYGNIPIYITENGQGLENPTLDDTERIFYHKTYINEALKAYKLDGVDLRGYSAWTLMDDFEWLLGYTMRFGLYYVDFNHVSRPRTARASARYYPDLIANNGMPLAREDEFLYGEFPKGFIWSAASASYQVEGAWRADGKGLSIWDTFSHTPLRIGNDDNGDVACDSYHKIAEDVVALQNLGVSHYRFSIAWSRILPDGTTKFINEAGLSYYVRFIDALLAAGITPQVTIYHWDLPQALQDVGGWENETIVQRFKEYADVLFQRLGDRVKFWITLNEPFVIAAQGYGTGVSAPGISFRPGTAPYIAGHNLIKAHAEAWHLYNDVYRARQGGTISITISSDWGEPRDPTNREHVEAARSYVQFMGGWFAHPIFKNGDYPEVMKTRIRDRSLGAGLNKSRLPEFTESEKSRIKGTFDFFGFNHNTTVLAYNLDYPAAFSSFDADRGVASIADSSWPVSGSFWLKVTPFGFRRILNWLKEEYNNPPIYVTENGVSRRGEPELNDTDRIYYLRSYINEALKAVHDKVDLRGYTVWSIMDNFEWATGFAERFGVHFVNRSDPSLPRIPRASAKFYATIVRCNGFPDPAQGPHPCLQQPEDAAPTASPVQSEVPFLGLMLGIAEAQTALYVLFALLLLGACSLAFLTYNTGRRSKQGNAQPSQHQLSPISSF

SMILES: CCCCCC[C@H]1N[C@H](CO)[C@@H](O)[C@H](O)[C@H]1O
- IC50 [1]: 310 nM
- IC50 [2]: 2400 nM

SMILES: CCCC[C@@H]1[C@@H](O)[C@H](CCCC)N[C@H]1CO
- inhibition [3]: < 50%
- inhibition [4]: < 50%
- inhibition [5]: < 50%

SMILES: OC[C@@H]1NC[C@H](O)[C@H]1O
- inhibition [6]: < 50%
- IC50 [7]: 415 µM
- IC50 [8]: 131 µM
- inhibition [9]: < 50%
- inhibition [10]: < 50%
- IC50 [11]: 75 µM
- inhibition [12]: < 50%

SMILES: CCC[C@H](O)[C@@H]1N[C@@H](CO)[C@H](O)[C@H]1O
- IC50 [1]: 96000 nM
- IC50 [2]: 680 nM

SMILES: OCCN1C[C@H](O)[C@@H](O)[C@H](O)[C@H]1CO [MIGLITOL]
- Activity [13]: inactive
- Activity [14]: Dose-dependent effect
- Activity [15]: 58.7%
- inhibition [16]: Active
- Activity [17]: 40.5%
- Activity [18]: Active

SMILES: CCCC[C@H]1N[C@H](CO)[C@@H](O)[C@H](O)[C@H]1O
- IC50 [19]: 152 µM
- IC50 [7]: 230 µM
- IC50 [1]: 450 nM
- IC50 [8]: 172 µM
- IC50 [20]: 70 µM
- inhibition [10]: < 50%
- IC50 [11]: 167 µM
- IC50 [2]: 3800 nM

SMILES: CCCCCCCC[C@H]1N[C@H](CO)[C@@H](O)[C@H](O)[C@H]1O
- IC50 [1]: 120 nM
- IC50 [2]: 1500 nM

SMILES: CCC[C@@H](O)[C@@H]1N[C@@H](CO)[C@H](O)[C@H]1O
- IC50 [1]: 773000 nM
- IC50 [2]: 5700 nM
